TRPC4 PAM: positive allosteric modulators of TRPC4, primary screen, cell-based, mouse TRPC4beta, HEK293 mu-opioid, Fluo-4 calcium | AID 2227, 2009 | 0.42% of 310,000 active | B-score at 10 µM | DAMGO EC20, Fluo-4 Ca2+ flux; hits give high values | Short transient receptor potential channel 4 (Mus musculus), Q9QUQ5;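 active = B-score of calcium response area above 5 SD of library B-scores, with initial fluorescence ratio within 5 SD of library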;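 note: B-score of integrated fluorescence ratio over time as area under calcium response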
TRPC6 activator: mouse TRPC6 channel activators, primary screen, cell-based, HEK293, membrane potential dye; B-score at 10 µM; 0.13% of 310,000 active; HEK293-TRPC6 membrane potential dye fluorescence; hits give high values;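 active = B-score of the integrated fluorescence ratio above library mean plus 3 SD, and starting fluorescence ratio within library mean plus 5 SD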;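 note: higher score means more depolarization so channel activation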
Target sequence (Q61143 whole entry, looked up): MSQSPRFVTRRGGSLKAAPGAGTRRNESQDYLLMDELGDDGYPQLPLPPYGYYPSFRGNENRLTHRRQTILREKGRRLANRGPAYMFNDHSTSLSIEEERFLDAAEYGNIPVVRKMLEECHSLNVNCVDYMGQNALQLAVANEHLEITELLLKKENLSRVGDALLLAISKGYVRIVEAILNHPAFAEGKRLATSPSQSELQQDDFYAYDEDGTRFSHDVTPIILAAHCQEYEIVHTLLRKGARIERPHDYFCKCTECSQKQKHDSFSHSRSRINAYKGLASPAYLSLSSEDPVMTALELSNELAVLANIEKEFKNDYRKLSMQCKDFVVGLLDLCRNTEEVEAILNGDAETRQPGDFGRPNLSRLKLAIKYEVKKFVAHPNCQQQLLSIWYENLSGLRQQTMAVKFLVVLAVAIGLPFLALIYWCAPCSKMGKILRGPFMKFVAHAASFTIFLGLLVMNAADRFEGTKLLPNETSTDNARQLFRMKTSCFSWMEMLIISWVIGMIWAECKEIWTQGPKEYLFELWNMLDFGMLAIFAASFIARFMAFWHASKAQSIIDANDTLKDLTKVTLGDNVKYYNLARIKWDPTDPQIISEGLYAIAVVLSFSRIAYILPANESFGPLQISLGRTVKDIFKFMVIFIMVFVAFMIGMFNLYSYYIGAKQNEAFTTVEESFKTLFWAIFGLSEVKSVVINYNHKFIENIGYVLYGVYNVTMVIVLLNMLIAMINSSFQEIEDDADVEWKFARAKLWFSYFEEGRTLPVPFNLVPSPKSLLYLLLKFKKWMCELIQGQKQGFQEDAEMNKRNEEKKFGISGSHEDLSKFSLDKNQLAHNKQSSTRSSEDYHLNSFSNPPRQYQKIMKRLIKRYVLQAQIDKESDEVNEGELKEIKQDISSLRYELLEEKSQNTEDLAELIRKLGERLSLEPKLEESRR
TRPC4 agonist: activators of mouse TRPC4 channel, primary screen, Fluo4 calcium, HEK293 TRPC4beta/mu-opioid cells; Short transient receptor potential channel 4 (Mus musculus), Q9QUQ5; Fluo4 calcium fluorescence; hits give high values; B-score at 10 µM; 0.49% of 310,000 active; AID 2237, 2010;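 active = B-score above 5 SD of library B-scores, and initial fluorescence ratio not above library mean plus 5 SD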;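 note: positive B-score marks a calcium rise read as TRPC4 activation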
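Test system: HEK293 cells stably co-expressing mouse TRPC4beta and mu-opioid receptor | Schedule: Fluo4 dye loading 45 min at room temperature, 110 s recording | Measured by: Kinetic Fluo4 calcium fluorescence, 5 s baseline at 1 Hz | Evaluation: B score of integrated ratio | Controls: Buffer (low) and maximal DAMGO (high)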
TRPC4 block: inhibitors of mouse TRPC4 channel, primary screen, Fluo4 calcium, HEK293 TRPC4beta/mu-opioid cells. Short transient receptor potential channel 4 (Mus musculus), Q9QUQ5. B-score at 10 µM. DAMGO-evoked Fluo4 calcium flux; hits give low values. 0.39% of 300,000 active;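 active = B-score over 3 SD under the library average, no early fluorescence shift, positive overall ratio signal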
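Assay system: HEK293 cells with stable TRPC4beta plus mu-opioid receptor expression; Probe or stimulus: DAMGO in two steps, submaximal then maximal; Dosing: single-point compound dosing; Measured by: Fluo4 calcium-dye fluorescence, kinetic read; Read-out basis: B score from integrated Fluo4 fluorescence ratio.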
TRPC6 inh: mouse TRPC6 channel inhibitors, primary screen, cell-based, HEK293, membrane potential dye | 1.1% of 310,000 active | Short transient receptor potential channel 6 (Mus musculus), Q61143 | B-score at 10 µM | AID 2553, 2010 | ACh-evoked depolarization; hits give low values;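 active = B-score under library mean minus 3 SD, initial fluorescence not abnormally high, positive integrated signal ratio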;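 note: B-score derived from integrated fluorescence ratio over the kinetic read; more negative B-score means stronger inhibition of depolarization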
TRPC4 spec 2: mouse TRPC4 off-target activity of TRPC6 inhibitors, second screen. AID 2776. 42% of 920 active. inhibition, % at 10 µM. shares compounds with TRPC6 inh. HEK293 TRPC4/MOR, membrane potential dye fluorescence; channel activated by saturating DAMGO dose;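 active = compounds whose fluorescence signal differed from control wells by over 3 SD, either direction, in both duplicate plates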
TRPC4 spec: mouse TRPC4 modulation by TRPC6 hits, confirmation, selectivity assay for TRPC6 inhibitor project, cell-based, HEK293 TRPC4/mu-opioid, membrane potential dye; shares compounds with TRPC6 inh; membrane potential fluorescence; activity change, negative = inhibition, % at 10 µM; 61% of 920 active; AID 2777, 2010;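 active = rise or fall in signal beyond 3 SD of buffer-only wells in both replicate plates, either sign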;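 note: integrated kinetic ratio of fluorescence range over baseline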
HEK293 MPD ctr 2-1: nonspecific membrane potential effects, parental HEK293, confirmation, counter-screen for TRPC6 inhibitor project, cell-based, second counter screen. shares compounds with TRPC6 inh. parental HEK293 membrane potential dye fluorescence; maximal acetylcholine challenge after compound addition. signal change vs control, % at 10 µM. 31% of 920 active. AID 2779, 2010;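 active = membrane potential signal moving either way by over 3 SD of the maximum-effect control, in both duplicate plates, meaning non-specific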
HEK293 MPD ctr-1: membrane potential modulation in parental HEK293, confirmation, counter-screen for TRPC6 inhibitor project, cell-based. shares compounds with TRPC6 inh. parental HEK293 membrane potential dye fluorescence. membrane potential signal change, % at 10 µM. 60% of 920 active. AID 2780, 2010;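 active = membrane potential signal shifting up or down by more than 3 SD of buffer-only wells, on both duplicate plates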
HEK293 MPD ctr-2: parental HEK293 membrane potential modulation, confirmation, counter-screen for TRPC6 modulator project, cell-based. shares compounds with TRPC6 inh. 51% of 2,400 active. membrane potential signal change, % at 10 µM. AID 488924, 2010. membrane potential dye fluorescence;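 active = membrane potential signal moves up or down beyond 5 SD from buffer-only wells, on both duplicate plates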
HEK293 MPD ctr 2-2: parental HEK293 nonspecific activity of TRPC6 modulators, second screen. inhibition, % at 10 µM. membrane potential dye fluorescence; after compound, maximal acetylcholine stimulation. 14% of 2,400 active. shares compounds with TRPC6 inh. AID 488926;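 active = membrane potential signal drops by more than 5 SD from the mean control signal, in both duplicate plates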;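 note: plate controls were acetylcholine ECmax control wells for no effect and buffer only wells for full effect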
TRPC4 ctr mod: TRPC4 modulation by TRPC6 hit compounds, confirmation, selectivity assay for TRPC6 modulator project, cell-based, HEK293 TRPC4/mu-opioid, membrane potential dye, mouse. shares compounds with TRPC6 inh. membrane potential fluorescence. percent change from control (negative = decrease, positive = increase), % at 10 µM. 69% of 2,400 active;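 active = membrane potential signal moved up or down beyond 5 SD of buffer control wells, in both duplicate plates, actives on both sides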;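 note: plate controls were assay buffer wells for no effect and DAMGO maximal-effect wells for full effect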
TRPC4 ctr inh 2: second selectivity test of TRPC6 modulators against mouse TRPC4 | shares compounds with TRPC6 inh | inhibition, % at 10 µM | HEK293 TRPC4/mu-opioid, membrane potential dye fluorescence; stimulated with maximal-effect DAMGO | 55% of 2,400 active | AID 488928;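 active = drop in membrane potential signal beyond 5 SD of the control wells in both duplicate plates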;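 note: TRPC4 counter screen for TRPC6 hits run under conditions tuned for TRPC6 not TRPC4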
TRPC6 inh conf: mouse TRPC6 channel inhibitors, confirmation, HEK293 cells, membrane potential dye, duplicate; shares compounds with TRPC6 inh; ACh-evoked depolarization; inhibition, % at 10 µM; 43% of 3,300 active; AID 488960, 2010;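 active = fluorescence ratio falls more than 5 SD below the full-stimulation control mean, in both duplicate runs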;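 note: integrated fluorescence ratio of peak minus minimum over baseline after agonist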
TRPC6 act confirm: mouse TRPC6 channel activators, confirmation, HEK293 cells, membrane potential dye, duplicate | shares compounds with TRPC6 inh | HEK293-TRPC6 membrane potential dye fluorescence, FDSS | activation, % at 10 µM | 11% of 2,800 active | AID 488961, 2010;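 active = ratio signal rise beyond 5 SD above unstimulated control wells' mean, seen in both duplicate runs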;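 note: plate controls were buffer EC0 wells for no effect and acetylcholine ECmax response for full effect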
The depositor's hits bear a star. Compounds with a hit are over-represented: about 2.3% of the library has one in this group of screens.

How did COc1ccc(CCNC(=O)c2cc3c(=O)n4ccccc4nc3n(C3CCCCC3)c2=N)cc1OC do in these assays?
TRPC4 PAM: inactive; TRPC6 activator: inactive; TRPC4 agonist: inactive; TRPC4 block: inactive; TRPC6 inh: inactive

How did O=C(NCc1cccnc1)/C(=C/c1ccc(Cl)cc1)NC(=O)c1ccccc1 do in these assays?
TRPC4 PAM: inactive; TRPC6 activator: inactive; TRPC4 agonist: inactive; TRPC4 block: inactive; TRPC6 inh: -5.6*; HEK293 MPD ctr-2: inactive; HEK293 MPD ctr 2-2: inactive; TRPC4 ctr mod: inactive; TRPC4 ctr inh 2: inactive; TRPC6 inh conf: inactive; TRPC6 act confirm: inactive

What do the screens show for `Cc1nn(-c2ccccc2)c(N2CCCC2)c1/C=N/Nc1ccc(S(N)(=O)=O)cc1[N+](=O)[O-]`?
TRPC4 PAM: inactive; TRPC6 activator: inactive; TRPC4 agonist: inactive; TRPC4 block: inactive; TRPC6 inh: -5.5*; HEK293 MPD ctr-2: inactive; HEK293 MPD ctr 2-2: inactive; TRPC4 ctr mod: -10%*; TRPC4 ctr inh 2: 54%*; TRPC6 inh conf: inactive; TRPC6 act confirm: inactive

Results for O=C(CNCCC1=CCCCC1)Nc1ccc(N2CCCCCC2)cc1 ?
TRPC4 PAM: inactive; TRPC6 activator: inactive; TRPC4 agonist: inactive; TRPC4 block: inactive; TRPC6 inh: -7.2*; TRPC4 spec 2: 70%*; TRPC4 spec: -12%*; HEK293 MPD ctr 2-1: inactive; HEK293 MPD ctr-1: -152%*; TRPC6 inh conf: inactive; TRPC6 act confirm: inactive

What do the screens show for `O=C(COc1ccc(Cl)cc1Cl)NCCCn1ccnc1`?
TRPC4 PAM: inactive; TRPC6 activator: inactive; TRPC4 agonist: inactive; TRPC4 block: inactive; TRPC6 inh: inactive

How did Cc1c2c(n3c(nc4ccccc43)c1C#N)N(CCCN(C)C)CC2 do in these assays?
TRPC4 PAM: inactive; TRPC6 activator: inactive; TRPC4 agonist: inactive; TRPC4 block: inactive; TRPC6 inh: -8.3*; HEK293 MPD ctr-2: -314%*; HEK293 MPD ctr 2-2: 98%*; TRPC4 ctr mod: -56%*; TRPC4 ctr inh 2: 62%*; TRPC6 inh conf: 68%*; TRPC6 act confirm: inactive

What do the screens show for `CCN(CC)CCCN(C(=O)c1ccccc1C)c1nc(-c2ccc(OC)cc2)cs1`?
TRPC4 PAM: inactive; TRPC6 activator: inactive; TRPC4 agonist: inactive; TRPC4 block: inactive; TRPC6 inh: inactive

Results for COc1ccc(C2=NN(C(=O)CCC(=O)O)C(c3ccccc3F)C2)cc1 (stereo not given) ?
TRPC4 PAM: inactive; TRPC6 activator: inactive; TRPC4 agonist: inactive; TRPC4 block: inactive; TRPC6 inh: inactive

What do the screens show for `COc1ccccc1C(=O)COC(=O)c1nc(Cl)ccc1Cl`?
TRPC4 PAM: inactive; TRPC6 activator: inactive; TRPC4 agonist: inactive; TRPC4 block: inactive; TRPC6 inh: inactive

How did N#Cc1cc(Sc2ccccn2)c([N+](=O)[O-])cc1C#N do in these assays?
TRPC4 PAM: inactive; TRPC6 activator: inactive; TRPC4 agonist: inactive; TRPC4 block: inactive; TRPC6 inh: -8.3*; TRPC4 spec 2: inactive; TRPC4 spec: -21%*; HEK293 MPD ctr 2-1: -78%*; HEK293 MPD ctr-1: -320%*; TRPC6 inh conf: 75%*; TRPC6 act confirm: inactive

What do the screens show for `NC(=O)C[n+]1cccc(CNC(=O)c2ccc(OC(F)F)cc2)c1`?
TRPC4 PAM: inactive; TRPC6 activator: inactive; TRPC4 agonist: inactive; TRPC4 block: inactive; TRPC6 inh: inactive

Results for Cc1cc(C)nc(Nc2nc(C)c3cc4c(cc3n2)OCO4)n1 ?
TRPC4 PAM: inactive; TRPC6 activator: inactive; TRPC4 agonist: inactive; TRPC4 block: inactive; TRPC6 inh: -6.8*; TRPC4 spec 2: inactive; TRPC4 spec: 9.0%*; HEK293 MPD ctr 2-1: -138%*; HEK293 MPD ctr-1: 8.5%*; TRPC6 inh conf: inactive; TRPC6 act confirm: inactive

What do the screens show for `Cc1cc(N2CCCCC2)nc2ccc(NC(=O)CCC(=O)NCCC(C)C)cc12`?
TRPC4 PAM: inactive; TRPC6 activator: inactive; TRPC4 agonist: inactive; TRPC4 block: inactive; TRPC6 inh: -8*; TRPC4 spec 2: inactive; TRPC4 spec: -16%*; HEK293 MPD ctr 2-1: 224%*; HEK293 MPD ctr-1: -228%*; TRPC6 inh conf: inactive; TRPC6 act confirm: inactive
